Assay results pooled from the literature.
Lines come from different studies, so protocols differ.
Target: Casein kinase I isoform gamma-3 (CSNK1G3, Homo sapiens, UniProt Q9Y6M4)

SMILES | assay | setting | measurement | result
C[C@@H](c1cccc(C#N)c1)n1cc(Cl)cc(C(N)=O)c1=N | cell-free assay, competition with immobilised ligand | 1 µM | remaining binding | 100%
Cc1ccc(C(=O)Nc2ccc(CN3CCN(C)CC3)c(C(F)(F)F)c2)cc1C#Cc1cnc2cccnn12 | enzyme activity, inhibitor | 23.5 nM | remaining activity | 97%
O=C(O)c1cc(-c2ccc(C3CCNCC3)cc2)c2ccc(-c3ccc(C(F)(F)F)cc3)cc2c1 | cell-free assay, competition with immobilised ligand | 1 µM | remaining binding | 100%
O=C(Nc1cnn(-c2csc(C(=O)NC3COC3)c2)c1)Nc1c(F)cccc1Cl | enzyme activity, inhibitor | 5 µM | remaining activity | 92.6%
Cn1c2c(c3ccc(Cl)c(Cl)c31)C(C#N)C1(CCOCC1)NC2=O (centres unmarked) | thermal stability, DSF | 10 µM | ΔTm | 0.2 °C
CCCOc1ccc([C@@H]2[C@@H](C(=O)O)[C@H](c3ccc4c(c3)OCO4)CN2CC(=O)Nc2c(CC)cccc2CC)cc1 | cell-free assay, competition with immobilised ligand | 1 µM | remaining binding | 100%
CNC(=O)c1cc(Oc2ccc(NC(=O)Nc3ccc(Cl)c(C(F)(F)F)c3)cc2)ccn1 | enzyme activity, inhibitor | 10 µM | inhibition | 2%
CN1CC(Oc2cnc(C#N)cc2-c2ccn3nc(NC(=O)C4CC4)cc3c2)C1 | enzyme activity, inhibitor | 1 µM | inhibition | 21%
Cn1c2c(Cl)c(Cl)ccc2c2cc(N)[nH]c(=O)c21 | thermal stability, DSF | 10 µM | ΔTm | 0.1 °C
O=C(N[C@H]1CCCCC/C=C\C2C[C@@]2(C(=O)O)NC(=O)[C@@H]2C[C@@H](Oc3ccncc3)CN2C1=O)OC1CCCC1 (some centres unmarked) | binding, competition with immobilised ligand | 1 µM | remaining binding | 100%
N#CC1c2c([nH]c3c(Cl)c(Cl)ccc23)C(=O)NC12CCCCC2 (racemic) | thermal stability, DSF | 10 µM | ΔTm | 0.2 °C
CCS(=O)(=O)c1cc2cc(C[C@@](O)(CC(C)(C)c3ccc(F)cc3C(N)=O)C(F)(F)F)[nH]c2cn1 | cell-free assay, competition with immobilised ligand | 1 µM | remaining binding | 100%
Cc1cnc(NC2CCOCC2)nc1-n1cnc(C(=O)NC(CN)c2cc(F)cc(Cl)c2)c1 (centres unmarked) | enzyme activity, inhibitor, radiometric | 1 µM | remaining activity | 33%
O=C(NC[C@@H]1[C@H]2CN(C(=O)OCc3cc(C(F)(F)F)cc(C(F)(F)F)c3)C[C@@H]12)c1ccc2[nH]nnc2c1 | cell-free assay, competition with immobilised ligand | 1 µM | remaining binding | 89%
COc1cc(Nc2c(C#N)cnc3cc(OCCCN4CCN(C)CC4)c(OC)cc23)c(Cl)cc1Cl | cell-free assay | 0.5 µM | remaining signal | 98.3%
CC(C)(C)c1nc2c(s1)c1nc(N)ncc1c1ccc(NS(=O)(=O)c3c(F)cccc3F)c(F)c12 | enzyme activity, inhibitor, radiometric | 1 µM | remaining activity | 86%
Nc1ncnc2occ(-c3ccc(NC(=O)Nc4cc(C(F)(F)F)ccc4F)cc3)c12 | cell-free assay, inhibitor | 20 µM | remaining signal | 11%
CC(C)(O)[C@H]1CC[C@H](Nc2ccc3ncc(-c4cccc(C(F)(F)F)c4)n3n2)CC1 | enzyme activity, inhibitor | 1 µM | remaining activity | 90%
O=C1Nc2ccc(Cl)cc2C1=Cc1cc(Cl)c(O)c(Cl)c1 | cell-free assay | 0.5 µM | remaining signal | 93%
F[C@@H]1CCN(c2nccc(-c3cnn4ncccc34)n2)C1 | binding | 1 µM | remaining binding | 86%
Cc1cc(-n2nc(Cc3cc(F)cc(C(F)(F)F)c3)nc2C)ccc1C(N)=O | cell-free assay, competition with immobilised ligand | 1 µM | remaining binding | 95%
COc1cc2ncnc(Nc3ccc(Oc4ccccc4)c(C)c3C)c2cc1OC | enzyme activity, inhibitor | 1 µM | inhibition | 3%
CS(=O)(=O)CCNCc1ccc(-c2ccc3ncnc(Nc4ccc(OCc5cccc(F)c5)c(Cl)c4)c3c2)o1 | cell-free assay | 0.5 µM | remaining signal | 104%
CO[C@@H](C)c1c(Nc2ccc([C@@H](N(C)C(=O)C3CCS(=O)(=O)CC3)C(F)(F)F)cc2)cnc2cc(Cl)nn12 | cell-free assay, competition with immobilised ligand | 1 µM | remaining binding | 71%
Cn1c2c(Cl)c(Cl)ccc2c2cn[nH]c(=O)c21 | thermal stability, DSF | 10 µM | ΔTm | -0.1 °C
N#CCCc1ccc2c(c1)-c1[nH]c3ccc([N+](=O)[O-])cc3c1CC(=O)N2 | cell-free assay | 0.5 µM | remaining signal | 89.7%
Cn1c2c(c3ccc(Cl)c(Cl)c31)C(C#N)C1(CCCCC1)NC2=O (racemic) | thermal stability, DSF | 10 µM | ΔTm | -0.2 °C
COc1cc2c(N3CCN(C(=O)Nc4ccc(OC(C)C)cc4)CC3)ncnc2cc1OCCCN1CCCCC1 | cell-free assay | 0.5 µM | remaining signal | 95%
Cc1ccc(Nc2nccc(N(C)c3ccc4c(C)n(C)nc4c3)n2)cc1S(N)(=O)=O | enzyme activity, inhibitor | 10 µM | inhibition | 18%
